# Results published in ChEMBL document CHEMBL1221342, “Synthesis and in vitro antitumor activity of new 4,5-dihydropyrazole derivatives” (Bioorg Med Chem, 2010).
# Tests used:
# Assay type in all cases: functional
# MDA-MB-435 = assay: Growth inhibition of human MDA-MB-435 cells after 48 hrs by SRB assay; settings: MDA-MB-435, 48 h
# In short: (§1)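 NCI 60-cell-line screen. Cells grown in RPMI1640 with 5% fetal calf serum and 2 mM L-glutamine, with inoculum density set by cell line. Preincubated 24 h, then given compound in DMSO at 10^-4 to 10^-8 M (five 10-fold steps) for 48 h continuous exposure. Growth measured by SRB protein assay. GI50, TGI and LC50 reported as –log molar.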
# IGROV-1 = assay: Growth inhibition of human IGROV1 cells after 48 hrs by SRB assay; settings: IGROV-1, 48 h; in short: as §1
# TK-10 = assay: Growth inhibition of human TK10 cells after 48 hrs by SRB assay; settings: TK-10, 48 h; in short: as §1
# T47D = assay: Growth inhibition of human T47D cells after 48 hrs by SRB assay; settings: read-out: pTGI (converted); in short: as §1
# NCI/ADR-RES = assay: Growth inhibition of human NCI/ADR-RES cells after 48 hrs by SRB assay; in short: as §1
# SW-620 = assay: Growth inhibition of human SW620 cells after 48 hrs by SRB assay; settings: SW-620, 48 h; in short: as §1
# HL-60(TB) = assay: Growth inhibition of human HL-60(TB) cells after 48 hrs by SRB assay; settings: HL-60, 48 h
# In short: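 NCI 60-cell-line screen: cells grown in RPMI1640 with 5% fetal calf serum and 2 mM L-glutamine, preincubated 24 h, then exposed to compound in DMSO at five concentrations (10^-4 to 10^-8 M) for 48 h continuous exposure. Growth estimated by sulforhodamine B protein assay; reported as pGI50 (-log molar concentration inhibiting net cell growth by 50%).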
# SF-268 = assay: Growth inhibition of human SF268 cells after 48 hrs by SRB assay; settings: SF-268, 48 h; in short: as §1
# CCRF-CEM = assay: Growth inhibition of human CCRF-CEM cells after 48 hrs by SRB assay; in short: as §1
# HCT-15 = assay: Growth inhibition of human HCT15 cells after 48 hrs by SRB assay; settings: HCT-15, 48 h; in short: as §1
# EKVX = assay: Growth inhibition of human EKVX cells after 48 hrs by SRB assay; in short: as §1
# SK-MEL-2 = assay: Growth inhibition of human SK-MEL-2 cells after 48 hrs by SRB assay; settings: SK-MEL-2, 48 h; in short: as §1
# BT-549 = assay: Growth inhibition of human BT549 cells after 48 hrs by SRB assay; settings: BT-549, 48 h, read-out: pTGI (converted); in short: as §1
# CAKI-1 = assay: Growth inhibition of human Caki1 cells after 48 hrs by SRB assay; settings: CAKI-1, 48 h; in short: as §1
# HOP-62 = assay: Growth inhibition of human HOP62 cells after 48 hrs by SRB assay; settings: HOP-62, 48 h; in short: as §1
# SNB-75 = assay: Growth inhibition of human SNB75 cells after 48 hrs by SRB assay; settings: SNB-75, 48 h; in short: as §1
# SF-539 = assay: Growth inhibition of human SF539 cells after 48 hrs by SRB assay; settings: SF-539, 48 h; in short: as §1
# 786-0 = assay: Growth inhibition of human 786-0 cells after 48 hrs by SRB assay; settings: 786-0, 48 h; in short: as §1
# MDA-MB-468 = assay: Growth inhibition of human MDA-MB-468 cells after 48 hrs by SRB assay; settings: MDA-MB-468, 48 h; in short: as §1
# DU-145 = assay: Growth inhibition of human DU145 cells after 48 hrs by SRB assay; settings: DU-145, 48 h; in short: as §1
# RXF 393 = assay: Growth inhibition of human RXF393 cells after 48 hrs by SRB assay; settings: RXF 393, 48 h; in short: as §1
# M14 = assay: Growth inhibition of human M14 cells after 48 hrs by SRB assay; settings: M14, 48 h; in short: as §1
# NCI-H460 = assay: Growth inhibition of human NCI-H460 cells after 48 hrs by SRB assay; settings: NCI-H460, 48 h; in short: as §1
# UO-31 = assay: Growth inhibition of human UO31 cells after 48 hrs by SRB assay; settings: UO-31, 48 h; in short: as §1
# Malme-3M = assay: Growth inhibition of human MALME-3M cells after 48 hrs by SRB assay; settings: read-out: pTGI (converted); in short: as §1
# SK-MEL-28 = assay: Growth inhibition of human SK-MEL-28 cells after 48 hrs by SRB assay; settings: SK-MEL-28, 48 h; in short: as §1
# SK-MEL-5 = assay: Growth inhibition of human SK-MEL-5 cells after 48 hrs by SRB assay; settings: SK-MEL-5, 48 h; in short: as §1
# [1] = Growth inhibition of human […] cells after 48 hrs by SRB assay; in short: as §1
# OVCAR-8 = assay: Growth inhibition of human OVCAR8 cells after 48 hrs by SRB assay; settings: OVCAR-8, 48 h; in short: as §1
# NCI-H522 = assay: Growth inhibition of human NCI-H522 cells after 48 hrs by SRB assay; settings: NCI-H522, 48 h; in short: as §1
# KM12 = assay: Growth inhibition of human KM12 cells after 48 hrs by SRB assay; settings: KM12, 48 h; in short: as §1
# A498 = assay: Growth inhibition of human A498 cells after 48 hrs by SRB assay; settings: A498, 48 h; in short: as §1
# SK-OV-3 = assay: Growth inhibition of human SKOV3 cells after 48 hrs by SRB assay; settings: SK-OV-3, 48 h; in short: as §1
# SR = assay: Growth inhibition of human SR cells after 48 hrs by SRB assay; in short: as §1
structure (smiles),measurement,setting,value
COc1cc(C2CC(c3cccc(Br)c3)=NN2C(C)=O)cc(OC)c1OC (centres undefined),GI50,MDA-MB-435,50.1 nM
same,TGI,MDA-MB-435; read-out: pTGI (converted),251 nM
same,GI50,IGROV-1,2000 nM
same,TGI,IGROV-1; read-out: pTGI (converted),> 100 µM
same,GI50,TK-10,12.6 µM
same,TGI,TK-10; read-out: pTGI (converted),63.1 µM
same,TGI,T47D,39.8 µM
same,GI50,NCI/ADR-RES,398 nM
same,TGI,NCI/ADR-RES; read-out: pTGI (converted),> 100 µM
same,GI50,SW-620,316 nM
same,TGI,SW-620; read-out: pTGI (converted),> 100 µM
same,GI50,HL-60(TB),251 nM
same,TGI,HL-60(TB); read-out: pTGI (converted),501 nM
same,GI50,SF-268,1000 nM
same,TGI,SF-268; read-out: pTGI (converted),79.4 µM
same,GI50,CCRF-CEM,316 nM
same,TGI,CCRF-CEM; read-out: pTGI (converted),2000 nM
same,GI50,HCT-15,316 nM
same,TGI,HCT-15; read-out: pTGI (converted),31.6 µM
same,GI50,EKVX,631 nM
same,TGI,EKVX; read-out: pTGI (converted),> 100 µM
same,GI50,SK-MEL-2,20 µM
same,TGI,SK-MEL-2; read-out: pTGI (converted),79.4 µM
same,TGI,BT-549,39.8 µM
same,GI50,CAKI-1,251 nM
same,TGI,CAKI-1; read-out: pTGI (converted),39.8 µM
same,GI50,HOP-62,1000 nM
same,TGI,HOP-62; read-out: pTGI (converted),79.4 µM
same,GI50,SNB-75,398 nM
same,TGI,SNB-75; read-out: pTGI (converted),> 100 µM
same,GI50,SF-539,316 nM
same,TGI,SF-539; read-out: pTGI (converted),10 µM
same,GI50,786-0,794 nM
same,TGI,786-0; read-out: pTGI (converted),> 100 µM
same,GI50,MDA-MB-468,200 nM
same,TGI,MDA-MB-468; read-out: pTGI (converted),> 100 µM
same,GI50,DU-145,398 nM
same,TGI,DU-145; read-out: pTGI (converted),12.6 µM
same,GI50,RXF 393,251 nM
same,TGI,RXF 393; read-out: pTGI (converted),1000 nM
same,GI50,M14,631 nM
same,TGI,M14; read-out: pTGI (converted),63.1 µM
same,GI50,NCI-H460,316 nM
same,TGI,NCI-H460; read-out: pTGI (converted),12.6 µM
same,GI50,UO-31,12.6 µM
same,TGI,UO-31; read-out: pTGI (converted),> 100 µM
same,TGI,Malme-3M,50.1 µM
same,GI50,SK-MEL-28,794 nM
same,TGI,SK-MEL-28; read-out: pTGI (converted),63.1 µM
same,GI50,SK-MEL-5,251 nM
same,TGI,SK-MEL-5; read-out: pTGI (converted),12.6 µM
same,GI50,[1],158 nM
same,TGI,[1]; read-out: pTGI (converted),631 nM
same,GI50,OVCAR-8,631 nM
same,TGI,OVCAR-8; read-out: pTGI (converted),> 100 µM
same,GI50,NCI-H522,398 nM
same,GI50,KM12,316 nM
same,TGI,KM12; read-out: pTGI (converted),20 µM
same,GI50,A498,398 nM
same,TGI,A498; read-out: pTGI (converted),3.98 µM
same,GI50,SK-OV-3,501 nM
same,TGI,SK-OV-3; read-out: pTGI (converted),63.1 µM
same,GI50,SR,39.8 nM
same,TGI,SR; read-out: pTGI (converted),> 100 µM
